Experimental data taken from ChEMBL document CHEMBL2407020, “Design, synthesis, and evaluation of novel VEGFR2 kinase inhibitors: discovery of [1,2,4]triazolo[1,5-a]pyridine derivatives with slow dissociation kinetics” (Bioorg Med Chem, 2013).
Converted amounts (≈) assume the structure as drawn.

Experiments:
[1] = Metabolic stability in human liver microsomes; format: ADME, Microsome; conditions: read-out: Stability
Outline: (§1)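 Metabolic stability measured in hepatic microsomes, expressed in µL/min/mg.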

[2] = Metabolic stability in mouse liver microsomes; format: ADME, Microsome; conditions: read-out: Stability; outline: as §1
[3] = Kinetic solubility of the compound in 2nd fluid of Disintegration Test of the Japanese Pharmacopoeia at pH 6.8; format: physicochemical; conditions: read-out: Kinetic_solubility
Outline: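 Kinetic solubility measured in JP2 (2nd fluid of Disintegration Test, Japanese Pharmacopoeia), pH 6.8.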

SMILES	microsomal CLint [1] [µL/min/mg]	microsomal CLint [2] [µL/min/mg]	solubility kinetic [3] [µg/mL]
Cc1cc(C(=O)Nc2cccc(Oc3ccc4nc(NC(=O)C5CC5)cn4n3)c2)n(C)n1	6	43	1.7 (≈ 3.94 µM)
Cc1cc(NC(=O)c2cc(C)nn2C)cc(Oc2ccc3nc(NC(=O)C4CC4)nn3c2)c1	–	–	3.2 (≈ 7.18 µM)
Cc1cc(C(=O)Nc2cccc(Oc3ccc4nc(NC(=O)C5CC5)cn4c3)c2)n(C)n1	–	–	0.73 (≈ 1.7 µM)
Cc1cc(C(=O)Nc2cc(Oc3ccc4nc(NC(=O)C5CC5)cn4c3)ccc2C)n(C)n1	–	–	2.9 (≈ 6.52 µM)
Cc1cc(C(=O)Nc2cccc(Oc3ccc4nc(NC(=O)C5CC5)sc4n3)c2)n(C)n1	–	–	< 0.04
Cc1cc(C(=O)Nc2cc(Oc3ccc4nc(NC(=O)C5CC5)sc4n3)ccc2C)n(C)n1	–	–	4.8 (≈ 10.4 µM)
Cc1cc(C(=O)Nc2ccc(C)c(Oc3ccc4nc(NC(=O)C5CC5)nn4c3)c2)n(C)n1	–	–	3.7 (≈ 8.31 µM)
Cc1ccc(Oc2ccc3nc(NC(=O)C4CC4)nn3c2)cc1NC(=O)C1CCC1	–	–	> 78
Cc1cc(C(=O)Nc2cccc(Oc3ccc4nc(NC(=O)C5CC5)sc4c3)c2)n(C)n1	–	–	0.22 (≈ 0.492 µM)

Results, then the compound that gave them:

microsomal CLint [1] [µL/min/mg]	microsomal CLint [2] [µL/min/mg]	solubility kinetic [3] [µg/mL]	SMILES
–	–	1.2 (≈ 2.78 µM)	Cc1cc(C(=O)Nc2cccc(Oc3ccc4nc(NC(=O)C5CC5)nn4c3)c2)n(C)n1
–	–	53 (≈ 119 µM)	Cc1cc(C(=O)Nc2cc(Oc3ccc4nc(NC(=O)C5CC5)nn4c3)ccc2C)n(C)n1
10	45	65 (≈ 145 µM)	Cc1cc(C(=O)Nc2cc(Oc3ccc4nc(NC(=O)C5CC5)nn4c3)ccc2F)n(C)n1
–	–	0.16 (≈ 0.346 µM)	Cc1nc(C(=O)Nc2cc(Oc3ccc4nc(NC(=O)C5CC5)nn4c3)ccc2C)c(C)s1
–	–	1.2 (≈ 2.49 µM)	Cc1ccc(Oc2ccc3nc(NC(=O)C4CC4)nn3c2)cc1NC(=O)c1scc(C)c1Cl
6	78	> 93	Cc1ccc(Oc2ccc3nc(NC(=O)C4CC4)nn3c2)cc1NC(=O)c1cn(C)nc1C
–	–	> 80	Cc1ccc(Oc2ccc3nc(NC(=O)C4CC4)nn3c2)cc1NC(=O)c1ccnn1C
–	–	12 (≈ 29.4 µM)	Cc1ccc(Oc2ccc3nc(NC(=O)C4CC4)nn3c2)cc1NC(=O)CC(C)C
